Measured values reported in ChEMBL document CHEMBL2177043, “HIV-1 X4 activities of polycationic "viologen" based dendrimers by interaction with the chemokine receptor CXCR4: study of structure-activity relationship” (J Med Chem, 2012).
Calls of active or inactive are those of the source. The calls are words filed in the database; no cut-off is given here.

What was measured:
[1] = Cytotoxicity against human PBMC cells by MTT assay; assay type: cell-based
[2] = molecular target: T1, C-X-C chemokine receptor type 4 (Homo sapiens, UniProt P61073); assay: Agonist activity against CXCR4 expressed in U87.CD.CXCR4 cells assessed as stimulation of calcium signaling incubated for 10 mins by FLIPR; assay type: functional, cell-based
In short: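 U87.CD4 cells stably carrying CXCR4 or CCR5, trypsinized and seeded at 2 × 10⁴ cells/well on 0.2% gelatin the day before. Loaded with Fluo-3 AM (4 μM, 45 min, 37 °C), washed, then exposed to test agents alone at varied concentrations in assay buffer for 10 min at 37 °C. Cytosolic Ca²⁺ rise monitored over time by FLIPR to detect any agonist-triggered signal.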

[3] = molecular target: T2, C-C chemokine receptor type 5 (Homo sapiens, UniProt P51681); assay: Agonist activity against CCR5 expressed in U87.CD4.CCR5 cells assessed as stimulation of calcium signaling incubated for 10 mins by FLIPR
[4] = system: Human immunodeficiency virus 1; assay: Antiviral activity against X4 HIV1 NL4.3 infected in human PBMC assessed as inhibition of viral replication pre-incubated for 30 mins measured 5 days post infection by MTT assay; assay type: functional, organism-based; conditions: Human immunodeficiency virus 1, NL4.3
In short: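 Human PBMC infected with HIV-1 NL4.3. IC₅₀ is the concentration inhibiting viral replication by 50%, averaged over two independent experiments. Cytotoxicity (CC₅₀, 50% loss of PBMC viability) evaluated in the same assay.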

[5] = molecular target: T2, C-C chemokine receptor type 5; assay: Antagonist activity against CCR5 expressed in U87.CD4.CCR5 cells assessed as inhibition of CCL3L1-induced calcium signaling incubated for 10 mins by FLIPR
[6] = molecular target: T1, C-X-C chemokine receptor type 4; assay: Inhibition of anti-CXCR4 mAbs clone 173 binding to CXCR4 in human SUPT1 cells incubated for 30 mins by FACS
[7] = molecular target: T1, C-X-C chemokine receptor type 4; assay: Inhibition of anti-CXCR4 mAbs clone 1D9 binding to CXCR4 in human SUPT1 cells incubated for 30 mins by FACS
[8] = molecular target: T1, C-X-C chemokine receptor type 4; assay: Antagonist activity against CXCR4 expressed in U87.CD.CXCR4 cells assessed as inhibition of CXCL12-induced calcium signaling incubated for 10 mins by FLIPR; assay type: functional, cell-based
In short: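 U87.CD4.CXCR4 cells seeded at 2 × 10⁴/well on 0.2% gelatin the day before, loaded with 4 μM Fluo-3 AM for 45 min at 37 °C, washed, then preincubated with compounds at varied concentrations in assay buffer for 10 min at 37 °C. Challenged with 25 ng/mL CXCL12; Ca²⁺ flux followed over time by FLIPR.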

[9] = molecular target: T1, C-X-C chemokine receptor type 4; assay: Inhibition of CXCL-12'AF647 binding to CXCR4 in human SUPT1 cells incubated for 15 mins by FACS; assay type: cell-based
In short: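 SupT1 cells (high CXCR4) washed, then incubated 15 min at room temperature with compounds at varied concentrations in HBSS containing 20 mM HEPES and 0.2% BSA, pH 7.4. CXCL12-AF647 added at 25 ng/mL final for 30 min at room temperature. Cells washed, fixed in 1% paraformaldehyde, and read by flow cytometry on FL4.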

[10] = molecular target: T2, C-C chemokine receptor type 5; assay: Antagonist activity against CCR5 expressed in U87.CD4.CCR5 cells assessed as inhibition of CCL3L1-induced calcium signaling incubated for 10 mins by FLIPR; assay type: functional, cell-based
In short: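 U87.CD4.CCR5 cells seeded at 2 × 10⁴/well on 0.2% gelatin the day before, loaded with 4 μM Fluo-3 AM for 45 min at 37 °C, washed, then preincubated with compounds at varied concentrations in assay buffer for 10 min at 37 °C. Stimulated with 10 ng/mL LD78β (CCL3L1); Ca²⁺ flux recorded by FLIPR.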

[11] = Cytotoxicity against human MT4 cells by MTT assay; assay type: cell-based
[12] = system: Human immunodeficiency virus 1; assay: Antiviral activity against X4 HIV1 NL4.3 infected in human MT4 cells assessed as inhibition of viral replication pre-incubated for 30 mins […]; assay type: functional, organism-based; conditions: Human immunodeficiency virus 1, NL4.3, MT4
[13] = molecular target: T1, C-X-C chemokine receptor type 4; assay: Inhibition of anti-CXCR4 mAbs clone 12G5 binding to CXCR4 in human SUPT1 cells incubated for 30 mins by FACS

T1 sequence (P61073 whole entry): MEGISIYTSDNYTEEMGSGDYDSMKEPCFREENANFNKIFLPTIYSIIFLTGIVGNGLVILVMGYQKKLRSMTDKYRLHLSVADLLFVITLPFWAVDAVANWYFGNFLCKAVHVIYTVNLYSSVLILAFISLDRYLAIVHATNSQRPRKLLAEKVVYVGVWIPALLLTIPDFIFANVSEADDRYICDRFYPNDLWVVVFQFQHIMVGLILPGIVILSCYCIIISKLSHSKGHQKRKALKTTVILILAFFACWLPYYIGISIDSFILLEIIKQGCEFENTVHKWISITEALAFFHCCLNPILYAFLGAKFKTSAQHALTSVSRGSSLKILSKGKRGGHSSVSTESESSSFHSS
T2 sequence (P51681 whole entry, looked up): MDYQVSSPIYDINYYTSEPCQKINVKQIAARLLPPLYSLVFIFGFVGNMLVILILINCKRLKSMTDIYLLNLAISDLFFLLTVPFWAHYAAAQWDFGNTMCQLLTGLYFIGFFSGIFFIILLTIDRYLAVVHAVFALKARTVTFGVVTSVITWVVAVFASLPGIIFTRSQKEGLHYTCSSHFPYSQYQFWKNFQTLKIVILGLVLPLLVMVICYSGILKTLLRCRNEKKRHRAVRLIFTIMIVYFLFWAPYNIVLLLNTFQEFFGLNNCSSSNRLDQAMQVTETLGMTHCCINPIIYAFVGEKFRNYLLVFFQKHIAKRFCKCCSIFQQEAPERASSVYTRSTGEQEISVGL

Row | Structure (SMILES) | CC50 [1] | Activity [2] | Activity [3] | IC50 [4] | inhibition [5] | IC50 [6] | inhibition [6] | IC50 [7] | inhibition [7] | IC50 [8] | inhibition [8] | IC50 [9] | IC50 [10] | CC50 [11] | IC50 [12] | IC50 [13] | inhibition [13]
1 | Cc1cn(CCC[n+]2ccc(-c3cc[n+](Cc4cc(C[n+]5ccc(-c6cc[n+](CCCn7cc(C)c(=O)[nH]c7=O)cc6)cc5)cc(C[n+]5ccc(-c6cc[n+](Cc7cc(C[n+]8ccc(-c9cc[n+](Cc%10cc(C[n+]%11ccc(-c%12cc[n+](CCCn%13cc(C)c(=O)[nH]c%13=O)cc%12)cc%11)cc(C[n+]%11ccc(-c%12cc[n+](CCCn%13cc(C)c(=O)[nH]c%13=O)cc%12)cc%11)c%10)cc9)cc8)cc(C[n+]8ccc(-c9cc[n+](Cc%10cc(C[n+]%11ccc(-c%12cc[n+](Cc%13cc(C[n+]%14ccc(-c%15cc[n+](Cc%16cc(C[n+]%17ccc(-c%18cc[n+](CCCn%19cc(C)c(=O)[nH]c%19=O)cc%18)cc%17)cc(C[n+]%17ccc(-c%18cc[n+](CCCn%19cc(C)c(=O)[nH]c%19=O)cc%18)cc%17)c%16)cc%15)cc%14)cc(C[n+]%14ccc(-c%15cc[n+](Cc%16cc(C[n+]%17ccc(-c%18cc[n+](CCCn%19cc(C)c(=O)[nH]c%19=O)cc%18)cc%17)cc(C[n+]%17ccc(-c%18cc[n+](CCCn%19cc(C)c(=O)[nH]c%19=O)cc%18)cc%17)c%16)cc%15)cc%14)c%13)cc%12)cc%11)cc(C[n+]%11ccc(-c%12cc[n+](Cc%13cc(C[n+]%14ccc(-c%15cc[n+](Cc%16cc(C[n+]%17ccc(-c%18cc[n+](CCCn%19cc(C)c(=O)[nH]c%19=O)cc%18)cc%17)cc(C[n+]%17ccc(-c%18cc[n+](CCCn%19cc(C)c(=O)[nH]c%19=O)cc%18)cc%17)c%16)cc%15)cc%14)cc(C[n+]%14ccc(-c%15cc[n+](Cc%16cc(C[n+]%17ccc(-c%18cc[n+](CCCn%19cc(C)c(=O)[nH]c%19=O)cc%18)cc%17)cc(C[n+]%17ccc(-c%18cc[n+](CCCn%19cc(C)c(=O)[nH]c%19=O)cc%18)cc%17)c%16)cc%15)cc%14)c%13)cc%12)cc%11)c%10)cc9)cc8)c7)cc6)cc5)c4)cc3)cc2)c(=O)[nH]c1=O.F[P-](F)(F)(F)(F)F.F[P-](F)(F)(F)(F)F.F[P-](F)(F)(F)(F)F.F[P-](F)(F)(F)(F)F.F[P-](F)(F)(F)(F)F.F[P-](F)(F)(F)(F)F.F[P-](F)(F)(F)(F)F.F[P-](F)(F)(F)(F)F.F[P-](F)(F)(F)(F)F.F[P-](F)(F)(F)(F)F.F[P-](F)(F)(F)(F)F.F[P-](F)(F)(F)(F)F.F[P-](F)(F)(F)(F)F.F[P-](F)(F)(F)(F)F.F[P-](F)(F)(F)(F)F.F[P-](F)(F)(F)(F)F.F[P-](F)(F)(F)(F)F.F[P-](F)(F)(F)(F)F.F[P-](F)(F)(F)(F)F.F[P-](F)(F)(F)(F)F.F[P-](F)(F)(F)(F)F.F[P-](F)(F)(F)(F)F.F[P-](F)(F)(F)(F)F.F[P-](F)(F)(F)(F)F.F[P-](F)(F)(F)(F)F.F[P-](F)(F)(F)(F)F.F[P-](F)(F)(F)(F)F.F[P-](F)(F)(F)(F)F.F[P-](F)(F)(F)(F)F.F[P-](F)(F)(F)(F)F.F[P-](F)(F)(F)(F)F.F[P-](F)(F)(F)(F)F.F[P-](F)(F)(F)(F)F.F[P-](F)(F)(F)(F)F.F[P-](F)(F)(F)(F)F.F[P-](F)(F)(F)(F)F.F[P-](F)(F)(F)(F)F.F[P-](F)(F)(F)(F)F.F[P-](F)(F)(F)(F)F.F[P-](F)(F)(F)(F)F.F[P-](F)(F)(F)(F)F.F[P-](F)(F)(F)(F)F | 20 µg/mL | inactive | inactive | 2.32 µg/mL | Dose-dependent effect | 191 nM | Dose-dependent effect | 233 nM | Dose-dependent effect | 38.3 nM | Dose-dependent effect | 124 nM | 1750 nM | 9 µg/mL | 1.5 µg/mL | 178 nM | Dose-dependent effect
2 | CC[n+]1ccc(-c2cc[n+](Cc3cc(C[n+]4ccc(-c5cc[n+](CC)cc5)cc4)cc(C[n+]4ccc(-c5cc[n+](Cc6cc(C[n+]7ccc(-c8cc[n+](Cc9cc(C[n+]%10ccc(-c%11cc[n+](CC)cc%11)cc%10)cc(C[n+]%10ccc(-c%11cc[n+](CC)cc%11)cc%10)c9)cc8)cc7)cc(C[n+]7ccc(-c8cc[n+](Cc9cc(C[n+]%10ccc(-c%11cc[n+](Cc%12cc(C[n+]%13ccc(-c%14cc[n+](Cc%15cc(C[n+]%16ccc(-c%17cc[n+](CC)cc%17)cc%16)cc(C[n+]%16ccc(-c%17cc[n+](CC)cc%17)cc%16)c%15)cc%14)cc%13)cc(C[n+]%13ccc(-c%14cc[n+](Cc%15cc(C[n+]%16ccc(-c%17cc[n+](CC)cc%17)cc%16)cc(C[n+]%16ccc(-c%17cc[n+](CC)cc%17)cc%16)c%15)cc%14)cc%13)c%12)cc%11)cc%10)cc(C[n+]%10ccc(-c%11cc[n+](Cc%12cc(C[n+]%13ccc(-c%14cc[n+](Cc%15cc(C[n+]%16ccc(-c%17cc[n+](CC)cc%17)cc%16)cc(C[n+]%16ccc(-c%17cc[n+](CC)cc%17)cc%16)c%15)cc%14)cc%13)cc(C[n+]%13ccc(-c%14cc[n+](Cc%15cc(C[n+]%16ccc(-c%17cc[n+](CC)cc%17)cc%16)cc(C[n+]%16ccc(-c%17cc[n+](CC)cc%17)cc%16)c%15)cc%14)cc%13)c%12)cc%11)cc%10)c9)cc8)cc7)c6)cc5)cc4)c3)cc2)cc1.F[P-](F)(F)(F)(F)F.F[P-](F)(F)(F)(F)F.F[P-](F)(F)(F)(F)F.F[P-](F)(F)(F)(F)F.F[P-](F)(F)(F)(F)F.F[P-](F)(F)(F)(F)F.F[P-](F)(F)(F)(F)F.F[P-](F)(F)(F)(F)F.F[P-](F)(F)(F)(F)F.F[P-](F)(F)(F)(F)F.F[P-](F)(F)(F)(F)F.F[P-](F)(F)(F)(F)F.F[P-](F)(F)(F)(F)F.F[P-](F)(F)(F)(F)F.F[P-](F)(F)(F)(F)F.F[P-](F)(F)(F)(F)F.F[P-](F)(F)(F)(F)F.F[P-](F)(F)(F)(F)F.F[P-](F)(F)(F)(F)F.F[P-](F)(F)(F)(F)F.F[P-](F)(F)(F)(F)F.F[P-](F)(F)(F)(F)F.F[P-](F)(F)(F)(F)F.F[P-](F)(F)(F)(F)F.F[P-](F)(F)(F)(F)F.F[P-](F)(F)(F)(F)F.F[P-](F)(F)(F)(F)F.F[P-](F)(F)(F)(F)F.F[P-](F)(F)(F)(F)F.F[P-](F)(F)(F)(F)F.F[P-](F)(F)(F)(F)F.F[P-](F)(F)(F)(F)F.F[P-](F)(F)(F)(F)F.F[P-](F)(F)(F)(F)F.F[P-](F)(F)(F)(F)F.F[P-](F)(F)(F)(F)F.F[P-](F)(F)(F)(F)F.F[P-](F)(F)(F)(F)F.F[P-](F)(F)(F)(F)F.F[P-](F)(F)(F)(F)F.F[P-](F)(F)(F)(F)F.F[P-](F)(F)(F)(F)F | 20 µg/mL | inactive | inactive | 1.07 µg/mL | Dose-dependent effect | 108 nM | Dose-dependent effect | 180 nM | Dose-dependent effect | 89.1 nM | Dose-dependent effect | 101 nM | 542 nM | 9 µg/mL | 1.4 µg/mL | 111 nM | Dose-dependent effect
